ChEMBL document CHEMBL6134787, “Fexinidazole optimization: enhancing anti-leishmanial profile, metabolic stability and hERG safety” (RSC Med Chem, 2024)

Test system: Leishmania major
Assay: Antileishmanial activity against wild type Leishmania major FV1 promastigotes […] assessed as inhibition of parasite growth incubated for 72 hrs by automatic microtiter plate reader analysis
Assay type: functional, organism-based
Conditions: not given
Method in brief: (§1)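 Promastigotes were grown in Schneider's medium (4 mM glutamine, gentamicin, 10% heat-inactivated FBS, pH 6.9, 27 °C). Cells were seeded at 1.5 × 10^5/well and exposed to a concentration series for 72 h at 27 °C.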

Compound | IC50
CSc1ccc(NCc2ncc([N+](=O)[O-])n2C)cc1 | 9.5 µM
CSc1ccc(NC(=O)c2ncc([N+](=O)[O-])n2C)cc1 | 6.5 µM
CS(=O)(=O)c1ccc(OCC2Cn3cc([N+](=O)[O-])nc3O2)cc1 (stereo unspecified) | > 20 µM
COc1ccc(Cn2ccn3cc([N+](=O)[O-])nc3c2=O)cc1 | 6.9 µM
Cn1c([N+](=O)[O-])cnc1C(=O)Nc1ccc(F)cc1C(F)(F)F | 1.2 µM

Target: hERG (KCNH2) (Homo sapiens, UniProt Q12809)
Assay: Inhibition of human ERG stably overexpressed in HEK293 cells assessed as remaining activity at 6 uM incubated for 30 mins by FLIPR assay
Assay type: toxicity, cell-based
Conditions: HEK293 cells stably overexpressing hERG, read-out: Activity
Method in brief: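 HEK-293 cells stably expressing hERG, seeded at 60 000/well and grown 24 h. Compounds were added in DMSO (final 0.5%) and incubated 30 min in the dark. After 20 s baseline, Tl+ stimulus (3 mM) was added and fluorescence (ex 485/em 535 nm) recorded for 2.5 min.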

Chain of hERG (KCNH2) (Q12809 whole entry): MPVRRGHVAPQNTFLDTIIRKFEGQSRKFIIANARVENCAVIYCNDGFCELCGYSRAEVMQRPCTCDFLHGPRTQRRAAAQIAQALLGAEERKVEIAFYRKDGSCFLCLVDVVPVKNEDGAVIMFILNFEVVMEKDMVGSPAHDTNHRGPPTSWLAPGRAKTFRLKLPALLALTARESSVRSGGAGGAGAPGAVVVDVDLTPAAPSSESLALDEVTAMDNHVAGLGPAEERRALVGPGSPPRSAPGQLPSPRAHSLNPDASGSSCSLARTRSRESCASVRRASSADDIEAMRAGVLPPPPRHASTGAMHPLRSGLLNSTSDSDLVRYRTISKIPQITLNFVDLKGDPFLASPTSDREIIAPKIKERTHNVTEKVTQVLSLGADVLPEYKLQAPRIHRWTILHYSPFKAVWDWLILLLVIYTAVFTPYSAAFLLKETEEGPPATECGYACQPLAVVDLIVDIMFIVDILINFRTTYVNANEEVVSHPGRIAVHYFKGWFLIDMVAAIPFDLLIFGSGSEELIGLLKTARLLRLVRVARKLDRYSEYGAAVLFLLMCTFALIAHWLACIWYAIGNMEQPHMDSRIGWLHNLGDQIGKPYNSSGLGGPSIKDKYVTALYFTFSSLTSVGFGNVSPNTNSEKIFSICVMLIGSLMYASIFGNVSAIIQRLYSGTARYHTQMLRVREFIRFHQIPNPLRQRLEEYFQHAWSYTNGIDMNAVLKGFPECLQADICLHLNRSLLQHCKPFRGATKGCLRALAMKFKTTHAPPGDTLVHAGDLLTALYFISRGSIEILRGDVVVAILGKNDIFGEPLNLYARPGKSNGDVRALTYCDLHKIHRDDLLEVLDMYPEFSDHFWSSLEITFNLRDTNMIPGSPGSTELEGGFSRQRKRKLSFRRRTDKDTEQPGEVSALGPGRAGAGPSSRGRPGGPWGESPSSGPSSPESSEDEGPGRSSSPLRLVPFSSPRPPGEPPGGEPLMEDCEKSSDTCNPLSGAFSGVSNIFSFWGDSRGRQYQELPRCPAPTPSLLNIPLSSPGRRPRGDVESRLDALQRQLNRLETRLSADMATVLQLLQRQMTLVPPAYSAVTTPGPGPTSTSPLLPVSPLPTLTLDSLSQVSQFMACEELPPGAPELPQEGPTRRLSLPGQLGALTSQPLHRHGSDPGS

Compound | activity at 0.5 h, 6 µM
CSc1ccc(NCc2ncc([N+](=O)[O-])n2C)cc1 | 48%

Test system: Leishmania donovani
Assay: Antileishmanial activity against miltefosine resistant Leishmania donovani HU3MILR40 promastigotes […] assessed as inhibition of parasite growth incubated for 72 hrs by automatic microtiter plate reader analysis
Assay type: functional, organism-based
Conditions: not given
Method in brief: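 Promastigote (free parasite) assay: Schneider's Drosophila medium with 4 mM glutamine, 25 μg mL−1 gentamicin, 10% heat-inactivated FBS, pH 6.9, 27 °C. 1.5 × 10^5 promastigotes per well exposed to a concentration series for 72 h at 27 °C.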

Compound | IC50
CSc1ccc(NCc2ncc([N+](=O)[O-])n2C)cc1 | 11.9 µM
CSc1ccc(NC(=O)c2ncc([N+](=O)[O-])n2C)cc1 | > 20 µM
CS(=O)(=O)c1ccc(OCC2Cn3cc([N+](=O)[O-])nc3O2)cc1 (stereo unspecified) | 4.5 µM
COc1ccc(Cn2ccn3cc([N+](=O)[O-])nc3c2=O)cc1 | > 18.5 µM
Cn1c([N+](=O)[O-])cnc1C(=O)Nc1ccc(F)cc1C(F)(F)F | 12.2 µM

Test system: Leishmania donovani
Assay: Antileishmanial activity against wild type Leishmania donovani HU3 promastigotes […] assessed as inhibition of parasite growth incubated for 72 hrs by automatic microtiter plate reader analysis
Assay type: functional, organism-based
Conditions: not given

Compound | IC50
CSc1ccc(NCc2ncc([N+](=O)[O-])n2C)cc1 | > 20 µM
CSc1ccc(NC(=O)c2ncc([N+](=O)[O-])n2C)cc1 | > 20 µM
CS(=O)(=O)c1ccc(OCC2Cn3cc([N+](=O)[O-])nc3O2)cc1 (stereo unspecified) | > 20 µM
COc1ccc(Cn2ccn3cc([N+](=O)[O-])nc3c2=O)cc1 | > 12.4 µM
Cn1c([N+](=O)[O-])cnc1C(=O)Nc1ccc(F)cc1C(F)(F)F | 8.1 µM

Test system: Leishmania braziliensis
Assay: Antileishmanial activity against wild type Leishmania braziliensis UA847 amastigotes infected in mouse peritoneal macrophage assessed as inhibition of parasite growth incubated for 72 hrs by giemsa staining based analysis
Assay type: functional, organism-based
Conditions: not given
Method in brief: (§2)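 Mouse peritoneal macrophages (1 × 10^5/well on coverslips, DMEM + 10% heat-inactivated FBS, penicillin/streptomycin) adhered overnight at 37 °C, 5% CO2. They were infected overnight with late-log promastigotes at a 20:1 parasite:macrophage ratio. Cells were then treated with compound for 72 h at 37 °C and Giemsa-stained. Amastigotes per 100 macrophages were counted to derive IC50; mean ± SD of 3–4 independent experiments.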

Compound | IC50
Cn1c([N+](=O)[O-])cnc1C(=O)Nc1ccc(F)cc1C(F)(F)F | > 10 µM

Test system: Leishmania donovani
Assay: Antileishmanial activity against miltefosine resistant Leishmania donovani HU3MILR40 amastigotes infected in mouse peritoneal macrophage assessed as inhibition of parasite growth incubated for 72 hrs by giemsa staining based analysis
Assay type: functional, organism-based
Conditions: not given
Method in brief: (§3)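 Mouse peritoneal macrophages in DMEM + 10% heat-inactivated FBS, penicillin/streptomycin; 1 × 10^5 cells per well on coverslips, adhered overnight at 37 °C, 5% CO2, non-adherent cells washed off. Infected overnight with late-log promastigotes at parasite:macrophage 40:1. Compound exposure 72 h at 37 °C; Giemsa stain, amastigotes per 100 macrophages counted, IC50 derived; means ± SD of 3–4 independent experiments.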

Compound | IC50
Cn1c([N+](=O)[O-])cnc1C(=O)Nc1ccc(F)cc1C(F)(F)F | > 10 µM

Test system: RAW264.7
Assay: Cytotoxicity against mouse RAW264.7 cells assessed as inhibition of cell growth incubated for 72 hrs by MTS assay
Assay type: functional, cell-based
Conditions: RAW264.7, 72 h
Method in brief: (§4)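 Cells in DMEM + 10% heat-inactivated FBS with penicillin/streptomycin at 37 °C, 5% CO2. They were seeded at 1 × 10^4/well and incubated with a concentration series for 72 h at 37 °C. Viability was read by MTS/PMS assay at 490 nm and IC50 derived.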

Compound | IC50
CSc1ccc(NCc2ncc([N+](=O)[O-])n2C)cc1 | > 100 µM
CSc1ccc(NC(=O)c2ncc([N+](=O)[O-])n2C)cc1 | > 100 µM
CS(=O)(=O)c1ccc(OCC2Cn3cc([N+](=O)[O-])nc3O2)cc1 (stereo unspecified) | > 100 µM
COc1ccc(Cn2ccn3cc([N+](=O)[O-])nc3c2=O)cc1 | > 100 µM
Cn1c([N+](=O)[O-])cnc1C(=O)Nc1ccc(F)cc1C(F)(F)F | > 100 µM

Test system: Leishmania braziliensis
Assay: Antileishmanial activity against wild type Leishmania braziliensis UA847 promastigotes […] assessed as inhibition of parasite growth incubated for 72 hrs by automatic microtiter plate reader analysis
Assay type: functional, organism-based
Conditions: not given
Method in brief: as §1

Compound | IC50
CSc1ccc(NCc2ncc([N+](=O)[O-])n2C)cc1 | > 20 µM
CSc1ccc(NC(=O)c2ncc([N+](=O)[O-])n2C)cc1 | > 20 µM
CS(=O)(=O)c1ccc(OCC2Cn3cc([N+](=O)[O-])nc3O2)cc1 (stereo unspecified) | > 20 µM
COc1ccc(Cn2ccn3cc([N+](=O)[O-])nc3c2=O)cc1 | > 20 µM
Cn1c([N+](=O)[O-])cnc1C(=O)Nc1ccc(F)cc1C(F)(F)F | 2.3 µM

Test system: not listed separately
Assay: Metabolic stability in rat liver microsome assessed as compound remaining at 20 uM measured after 32 mins in presence of NADP and GSH by HPLC analysis
Assay type: ADME
Conditions: liver microsomes, read-out: Stability
Method in brief: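 Rat liver microsomes (final 2 mg/mL) in 50 mM phosphate pH 7.4 with 0.3 mM NADP+, 5.3 mM glucose-6-phosphate, G6PDH, 10 mM MgCl2 and 5 mM EDTA. 20 μM compound added at 37 °C. Aliquots at 0, 16 and 32 min were quenched in ice-cold acetonitrile and centrifuged. HPLC peak area at 254/280 nm was expressed relative to 0 min.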

Compound | remaining at 32 min, 20 µM
CSc1ccc(NCc2ncc([N+](=O)[O-])n2C)cc1 | 0%
CSc1ccc(NC(=O)c2ncc([N+](=O)[O-])n2C)cc1 | 0%
CS(=O)(=O)c1ccc(OCC2Cn3cc([N+](=O)[O-])nc3O2)cc1 (stereo unspecified) | 100%
COc1ccc(Cn2ccn3cc([N+](=O)[O-])nc3c2=O)cc1 | 100%
Cn1c([N+](=O)[O-])cnc1C(=O)Nc1ccc(F)cc1C(F)(F)F | 100%

Test system: not listed separately
Assay: Cytotoxicity against mouse L929 cells assessed as inhibition of cell growth incubated for 72 hrs by MTS assay
Assay type: toxicity, cell-based
Conditions: not given
Method in brief: as §4

Compound | IC50 at 72 h
CSc1ccc(NCc2ncc([N+](=O)[O-])n2C)cc1 | > 100 µM
CSc1ccc(NC(=O)c2ncc([N+](=O)[O-])n2C)cc1 | > 100 µM
CS(=O)(=O)c1ccc(OCC2Cn3cc([N+](=O)[O-])nc3O2)cc1 (stereo unspecified) | > 100 µM
COc1ccc(Cn2ccn3cc([N+](=O)[O-])nc3c2=O)cc1 | > 100 µM
Cn1c([N+](=O)[O-])cnc1C(=O)Nc1ccc(F)cc1C(F)(F)F | > 100 µM

Test system: not listed separately
Assay: Cytotoxicity against mouse peritoneal macrophage assessed as inhibition of cell growth incubated for 72 hrs by giemsa staining based analysis
Assay type: toxicity
Conditions: peritoneal macrophages

Compound | IC50 at 72 h
Cn1c([N+](=O)[O-])cnc1C(=O)Nc1ccc(F)cc1C(F)(F)F | > 100 µM

Test system: Leishmania amazonensis
Assay: Antileishmanial activity against wild type Leishmania amazonensis LV78 amastigotes infected in mouse peritoneal macrophage assessed as inhibition of parasite growth incubated for 72 hrs by giemsa staining based analysis
Assay type: functional, organism-based
Conditions: not given
Method in brief: as §2

Compound | IC50
Cn1c([N+](=O)[O-])cnc1C(=O)Nc1ccc(F)cc1C(F)(F)F | > 10 µM

Target: Voltage-gated inwardly rectifying potassium channel KCNH2 (Homo sapiens, UniProt Q12809)
Assay: Inhibition of human ERG stably overexpressed in HEK293 cells incubated for 30 mins by FLIPR assay
Assay type: toxicity, cell-based
Conditions: human, hek293, 0.5 h; time 30 min

Chain of Voltage-gated inwardly rectifying potassium channel KCNH2 (Q12809 whole entry): as above

Compound | IC25
CSc1ccc(NCc2ncc([N+](=O)[O-])n2C)cc1 | 3.1 µM
CSc1ccc(NC(=O)c2ncc([N+](=O)[O-])n2C)cc1 | > 3.1 µM
CS(=O)(=O)c1ccc(OCC2Cn3cc([N+](=O)[O-])nc3O2)cc1 (stereo unspecified) | 15.2 µM
COc1ccc(Cn2ccn3cc([N+](=O)[O-])nc3c2=O)cc1 | > 2 µM
Cn1c([N+](=O)[O-])cnc1C(=O)Nc1ccc(F)cc1C(F)(F)F | > 6.2 µM

Test system: Leishmania amazonensis
Assay: Antileishmanial activity against wild type Leishmania amazonensis LV78 promastigotes […] assessed as inhibition of parasite growth incubated for 72 hrs by automatic microtiter plate reader analysis
Assay type: functional, organism-based
Conditions: not given
Method in brief: as §1

Compound | IC50
CSc1ccc(NCc2ncc([N+](=O)[O-])n2C)cc1 | > 20 µM
CSc1ccc(NC(=O)c2ncc([N+](=O)[O-])n2C)cc1 | > 20 µM
CS(=O)(=O)c1ccc(OCC2Cn3cc([N+](=O)[O-])nc3O2)cc1 (stereo unspecified) | > 20 µM
COc1ccc(Cn2ccn3cc([N+](=O)[O-])nc3c2=O)cc1 | > 20 µM
Cn1c([N+](=O)[O-])cnc1C(=O)Nc1ccc(F)cc1C(F)(F)F | 4.5 µM

Test system: not listed separately
Assay: Metabolic stability in rat liver S9 fraction assessed as compound remaining at 20 uM measured after 32 mins in presence of NADP and GSH by HPLC analysis
Assay type: ADME, subcellular
Conditions: read-out: Stability
Method in brief: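 Rat liver S9 (final 4 mg/mL) in 50 mM phosphate pH 7.4 with NADPH-regenerating system (0.3 mM NADP+, 5.3 mM glucose-6-phosphate, G6PDH), 10 mM MgCl2 and 5 mM EDTA. Pre-warmed 10 min at 37 °C, then 20 μM compound and 5.5 μM GSH added. Samples taken at 0, 16 and 32 min were quenched in ice-cold acetonitrile. HPLC (254/280 nm) peak area was expressed relative to 0 min.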

Compound | remaining at 32 min, 20 µM
CSc1ccc(NCc2ncc([N+](=O)[O-])n2C)cc1 | 73.4%
CSc1ccc(NC(=O)c2ncc([N+](=O)[O-])n2C)cc1 | 6.9%
CS(=O)(=O)c1ccc(OCC2Cn3cc([N+](=O)[O-])nc3O2)cc1 (stereo unspecified) | 100%
COc1ccc(Cn2ccn3cc([N+](=O)[O-])nc3c2=O)cc1 | 100%
Cn1c([N+](=O)[O-])cnc1C(=O)Nc1ccc(F)cc1C(F)(F)F | 100%

Test system: Leishmania donovani
Assay: Antileishmanial activity against wild type Leishmania donovani HU3 amastigotes infected in mouse peritoneal macrophage assessed as inhibition of parasite growth incubated for 72 hrs by giemsa staining based analysis
Assay type: functional, organism-based
Conditions: not given
Method in brief: as §3

Compound | IC50
Cn1c([N+](=O)[O-])cnc1C(=O)Nc1ccc(F)cc1C(F)(F)F | > 10 µM

Test system: not listed separately
Assay: Hepatotoxicity against mouse TAMH cells assessed as cell viability at 7.8 to 125 uM incubated for 24 to 48 hrs by MTT assay
Assay type: toxicity, cell-based
Conditions: dose lower 7.8 µM, time lower 24 hrs, dose upper 125 µM, time upper 48 hrs, read-out: Activity
Method in brief: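 TAMH mouse liver cells in FCS-free DMEM/F12 with 5% PANEXIN NTA, 10 mM nicotinamide and gentamicin. Seeded at 20 000/well and attached 24 h at 37 °C, 5% CO2. DMSO-diluted compounds were applied for 24 or 48 h. MTT was added for 4 h, formazan dissolved in DMSO and A570 read. Viability was background-corrected and expressed relative to DMSO controls; mean ± SD, ≥3 experiments.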

Compound | viability at up to 125 µM
CSc1ccc(NCc2ncc([N+](=O)[O-])n2C)cc1 | > 50%
CSc1ccc(NC(=O)c2ncc([N+](=O)[O-])n2C)cc1 | > 50%
CS(=O)(=O)c1ccc(OCC2Cn3cc([N+](=O)[O-])nc3O2)cc1 (stereo unspecified) | > 50%
COc1ccc(Cn2ccn3cc([N+](=O)[O-])nc3c2=O)cc1 | > 50%
Cn1c([N+](=O)[O-])cnc1C(=O)Nc1ccc(F)cc1C(F)(F)F | > 50%
